Screens deposited in PubChem BioAssay by several laboratories.
This is one part of a sample in which hits are shown more often than they occur.
G6PDH CS: L. mesenteroides G6PDH inhibitors, counter-screen for G6PDH-coupled screening assays, biochemical, Leuconostoc mesenteroides enzyme; glucose-6-phosphate dehydrogenase [Leuconostoc mesenteroides]; Purified L. mesenteroides G6PDH, diaphorase/resazurin coupled fluorescence, 45 min; inhibition, % at 5 µM; actives 0.12% (n = 200,000); AID 1020, 2008
L major viab: Leishmania major promastigote growth inhibition, primary screen | Leishmania major promastigotes, resazurin fluorescence viability | inhibition, % at 10 µM | actives 9% (n = 200,000) | AID 1063, 2008;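 further: promastigotes grown with compound for 44 hours at 28 °C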
PfG6PD inh: PfG6PD enzyme inhibitors, primary screen, biochemical, fluorescence intensity, uHTS; glucose-6-phosphate dehydrogenase-6-phosphogluconolactonase (Plasmodium falciparum 3D7); actives 0.78% (n = 350,000); inhibition, % at 20 µM; PfGluPho enzyme, NADPH resazurin-diaphorase fluorescence;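 active means inhibition reaching at least a set limit at 20 µM in the primary screen, cut at about 59% in these data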;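 further: 0% = DMSO wells with substrate and 100% = DMSO wells lacking glucose-6-phosphate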
Diaph act CS: compounds boosting diaphorase resazurin reduction – biochemical, uHTS, resorufin fluorescence, counter-screen for diaphorase-coupled primary assays, primary screen | Diaphorase/resazurin coupled assay, 16 min; stronger effect = higher value; 1 = vehicle wells, 0 = NADH-free wells | activation factor at 20 µM | actives 0.005% (n = 190,000) | AID 1229, 2008;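 active means diaphorase activity raised at least twofold by the compound at 20 µM; inactive means activation factor below 2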
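System – purified diaphorase enzyme from Clostridium kluyveri · Input – enzyme 0.07 U/mL final · Also added – final NADH 0.114 mM, resazurin 0.1 mM · Measured by – fluorescence of resorufin, 544 nm excitation, 590 nm emission · Timing – 16 min enzyme reaction, ambient temperature · Measure – resorufin increase flagging diaphorase activators or reducers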
Redox H2O2 prof: compounds producing H2O2 with reducing agent – biochemical, NIH compound library profiling, artefact control for MLSCN library redox annotation, primary screen; activation, % at 10 µM; actives 0.03% (n = 200,000); DTT-dependent redox cycling H2O2, phenol red/HRP absorbance; 100% = 100 µM peroxide control, 0% = buffer;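 active means activation of at least 50% relative to the plate's high and low controls in the primary single-dose screen; inactive means activation below 50%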;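 further: compound incubated with DTT at 0.8 mM final as the reducing agent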
Diaph inh CS: diaphorase inhibitors and chemical oxidizers, primary screen, counter-screen for diaphorase-coupled primary assays, biochemical, uHTS, resorufin fluorescence | diaphorase resazurin-to-resorufin fluorescence, NADH, 16 min; bacterial (C. kluyveri) enzyme, not human | inhibition, % at 20 µM | actives 0.69% (n = 190,000) | AID 1217, 2008;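 active means primary screen inhibition at 20 µM above a set limit, cut at about 50% in these data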;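 further: plate controls were DMSO with full reaction for no effect and wells lacking NADH for full effect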
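Assay system – diaphorase enzyme from Clostridium kluyveri · Amount – diaphorase 0.14 U/mL (working solution) · Times – reaction incubation of 16 min at room temperature · Controls – No-NADH positive control and DMSO neutral control · Signal – resorufin fluorescence 544/590 nm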
Starred values were filed as active, the others as inactive. Unless noted, no stated cut-off is given here; in the data, active means inhibition above about 50%; inactive means the rest.

O=C(NCCCN1CCCC1=O)C1CCN(S(=O)(=O)c2ccc(Cl)cc2)CC1 was read as PfG6PD inh 5.
Screening Fc1cccc(F)c1-n1c(CN2CCCCC2)csc1=S returned G6PDH CS 5, L major viab 56*, PfG6PD inh -9, Diaph act CS 0.9, Redox H2O2 prof -3 and Diaph inh CS 10.
Screening COc1ccc(C(=O)Nc2ccc(S(=O)(=O)N3CCCC3)cc2)cc1[N+](=O)[O-] returned PfG6PD inh 16.
For O=C(NC1CCCCC1)C(c1ccc(O)cc1)N(CC1CCCO1)C(=O)C1COc2ccccc2O1 (centres undefined) the results were G6PDH CS 1, L major viab 50*, PfG6PD inh -1, Diaph act CS 0.8, Redox H2O2 prof 0 and Diaph inh CS 18.
Screening COC(=O)c1ccc(CSc2nnc(-c3ccncc3)n2Cc2ccccc2)o1 returned G6PDH CS 19, L major viab 76*, PfG6PD inh 4, Diaph act CS 0.9, Redox H2O2 prof 2 and Diaph inh CS 11.
Cc1[nH]nc2c1C(c1ccc(-c3ccc(Cl)cc3)o1)C(C#N)=C(N)O2 (centres undefined) was read as G6PDH CS 8, L major viab 100*, PfG6PD inh 5, Diaph act CS 0.9, Redox H2O2 prof -1 and Diaph inh CS 11.
Screening CCOc1ccc(N2C(=O)CC(Sc3ncccn3)C2=O)cc1 (centres undefined) returned G6PDH CS -3, L major viab 2, PfG6PD inh -6, Diaph act CS 1, Redox H2O2 prof 2 and Diaph inh CS 5.
Screening COc1ccc(C2CC(=O)C=C3c4ccc(OC)cc4CCC32)cc1 (centres undefined) returned PfG6PD inh -17.
`CCOC(=O)C(C)Sc1nnc(NC(=O)c2ccc3c(c2)OCO3)s1` (centres undefined) gave G6PDH CS 8, L major viab -5, PfG6PD inh 50, Diaph act CS 1.1, Redox H2O2 prof 0 and Diaph inh CS -6.
For O=C(CSc1ccc2nnc(-c3ccc(Cl)cc3)n2n1)N1CCCc2ccccc21 the results were G6PDH CS -66, L major viab 14, PfG6PD inh 3, Diaph act CS 1, Redox H2O2 prof 0 and Diaph inh CS -1.
For Cc1ccc(C2c3c(C)nn(-c4ccc([N+](=O)[O-])cc4)c3N=C3C(=O)Nc4ccccc4N32)cc1 (centres undefined) the results were G6PDH CS -6, L major viab 99*, Diaph act CS 0.8, Redox H2O2 prof -2 and Diaph inh CS 18.
CS(=O)(=O)N(Cc1ccccc1)c1ccc(C(=O)N2CCN(c3cccc(Cl)c3)CC2)cc1 was read as G6PDH CS -5, L major viab 73*, PfG6PD inh 14, Diaph act CS 0.8, Redox H2O2 prof 1 and Diaph inh CS 21.
For COc1ccc(CN2CCN(C(=O)c3cccs3)CC2)c(OC)c1OC the results were G6PDH CS 6, L major viab 95*, PfG6PD inh -9, Diaph act CS 0.9, Redox H2O2 prof 1 and Diaph inh CS 6.
For S=c1[nH]nc(-c2ccncc2)n1/N=C/c1cccc(Cl)c1 the results were PfG6PD inh 15.
Screening C[C@H](CO)N1C[C@H](C)[C@H](CN(C)S(=O)(=O)c2ccc(C#N)cc2)OCc2cnnn2CCCC1=O returned PfG6PD inh -1.
For CC1CCN(CCCNC(=O)c2ccc(Cn3c(=S)[nH]c4ccc(Br)cc4c3=O)cc2)CC1 the results were G6PDH CS 1, L major viab 99*, Diaph act CS 1.1, Redox H2O2 prof -1 and Diaph inh CS -8.
